Hck Nef HTS – human Hck-Nef kinase inhibition. P08631. Recombinant Hck-YEEI plus Nef, Z-Lyte FRET kinase assay. inhibition, % at 20 µM. 0.68% of 220,000 active;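 active = Hck-Nef kinase inhibition above about 50%, limit read from the data; inactive = inhibition below that limit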
Target sequence (P08631 whole entry, looked up): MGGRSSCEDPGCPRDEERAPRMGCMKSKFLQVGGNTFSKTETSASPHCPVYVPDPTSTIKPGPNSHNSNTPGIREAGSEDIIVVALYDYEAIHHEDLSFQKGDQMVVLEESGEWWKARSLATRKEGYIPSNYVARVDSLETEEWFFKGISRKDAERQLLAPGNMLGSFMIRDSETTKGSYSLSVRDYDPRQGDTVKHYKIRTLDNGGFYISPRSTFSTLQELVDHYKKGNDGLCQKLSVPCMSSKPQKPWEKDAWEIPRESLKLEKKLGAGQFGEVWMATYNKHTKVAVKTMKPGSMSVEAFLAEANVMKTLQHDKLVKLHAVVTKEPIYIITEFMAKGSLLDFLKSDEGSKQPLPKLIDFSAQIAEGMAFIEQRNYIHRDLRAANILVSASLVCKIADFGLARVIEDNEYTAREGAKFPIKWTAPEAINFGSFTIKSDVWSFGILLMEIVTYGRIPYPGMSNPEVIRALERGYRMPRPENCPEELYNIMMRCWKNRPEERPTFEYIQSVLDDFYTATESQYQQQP
Runt-SMMHC FRET – inhibitors of human RUNX1 Runt domain binding to CBFb-SMMHC; Q01196+Q13951; Cerulean-Runt/Venus-CBFb-SMMHC FRET ratio 530/480, 1 h; inhibition, % at 20 µM; 0.74% of 220,000 active;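 active = mean inhibition across duplicate retests at 20 µM reaching about 50%, limit read from the data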;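 note: inhibitors lower the FRET ratio by blocking Runt binding to CBFb-SMMHC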
Runt-CBFb FRET – blocks binding of human RUNX1 Runt domain to CBFb; 0.46% of 220,000 active; Q01196+Q13951; Cerulean-Runt/Venus-CBFb FRET ratio 530/480, 1 h; AID 1496; inhibition, % at 20 µM;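 active = inhibition over about 50% at 20 µM in the single-dose screen, limit read from the data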
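Assay system: Cerulean-tagged RUNX1 Runt domain (FRET donor) fusion protein / Amount: 100 nM each of Venus-CBFb and Cerulean-Runt domain / Medium: Tris buffer pH 7.5 with salts and BSA / Also added: Venus-CBFb 100 nM / Schedule: 1 h complex formation plus 1 h compound treatment, room temperature / Signal: FRET fluorescence / Read-out: loss of energy transfer signal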
RanGTP-Impb inh – inhibitors of RanGTP-importin-beta interaction, primary screen, biochemical, FRET, CFP-Ran, YFP-importin-beta, homogeneous | cell-free CFP-Ran/YFP-importin-beta FRET ratio | inhibition, % (no concentration beside the values) | 1.1% of 300,000 active;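 active = more than half of the replicate wells show a fall in the fluorescence ratio signal beyond about 16%, limit read from the data, passing the limit was not always enough; inconclusive = exactly half of the replicate wells pass the set limit; inactive = fewer than half of replicates pass the limit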
Each line names hits and unclear results; the compound was inactive in the other large screens. Most compounds without a hit are left out; they make up all but 1.8% or so of the library.

O=C(C1CCCCC1)N1CCN(C(=O)C2CCCCC2)CC1	none
CCC(=O)N1CC2(C)CN(C(=O)CC)CC(C)(C1)C2	RanGTP-Impb inh 17
N=c1c(C(=O)NCc2ccco2)cc2c(=O)n3ccccc3nc2n1Cc1ccc(Cl)cc1	Runt-CBFb FRET 66, RanGTP-Impb inh 126
O=C(CCN1CCN(C(=O)c2ccccc2)CC1)c1ccc(Br)cc1	none (no result: Hck Nef HTS, Runt-SMMHC FRET, Runt-CBFb FRET)
CN(C)c1cc(=O)n2c(n1)SCCC2	RanGTP-Impb inh 71.7 (no result: Runt-CBFb FRET)
CCn1c(CSc2nc3ccccc3[nH]2)nc2cc(C(=O)O)ccc21	none
N#Cc1c(NCCN)nc(NCc2ccccc2)c2c1CCN(Cc1ccccc1)C2	none (no result: Runt-SMMHC FRET, RanGTP-Impb inh)
N#Cc1cc2c(=O)n3ccccc3nc2n(Cc2cccnc2)c1=O	RanGTP-Impb inh 74 (no result: Hck Nef HTS, Runt-SMMHC FRET, Runt-CBFb FRET)
CCC(C(=O)NC1CCCC1)N(C(=O)c1snc(C(N)=O)c1N)c1ccc(C)cc1C (configuration not stated)	none (no result: Hck Nef HTS, Runt-SMMHC FRET, Runt-CBFb FRET)
CC(CCc1ccccc1)NC(=O)CN1CCN(c2ccc(O)cc2)CC1 (configuration not stated)	none
Cc1ccc(NC(=O)n2ncc3c(C)cccc32)cc1F	none (no result: Hck Nef HTS, Runt-SMMHC FRET, Runt-CBFb FRET)
Cc1cc(C)n2nc(C(=O)OCC(=O)c3cc(C)n(CC4CCCO4)c3C)nc2n1 (configuration not stated)	none
NC1=NC(=O)/C(=C/C=C/c2cccs2)S1	none (no result: Hck Nef HTS, Runt-SMMHC FRET, Runt-CBFb FRET)
COc1ccc2c(c1)NC(c1ccc(N(C)C)cc1)c1cccn1-2 (configuration not stated)	RanGTP-Impb inh 41.6
CN(Cc1ccccc1)C(=S)Nc1ccc(OC(F)F)cc1	none
Cc1c(Cl)c(=O)n2c(=O)c(Cl)c(C)n12	Runt-SMMHC FRET 86.1, RanGTP-Impb inh 128.3
COC(=O)Cn1c2ccccc2c2nc3ccccc3nc21	none (no result: Hck Nef HTS, Runt-SMMHC FRET, Runt-CBFb FRET)
Cc1cccn2c(=O)c3cc(C#N)c(=O)n(Cc4cccnc4)c3nc12	Runt-CBFb FRET 79 (no result: Hck Nef HTS, RanGTP-Impb inh)
C=CCn1c(N)c(C(=O)Nc2ccccc2)c2nc3ccccc3nc21	RanGTP-Impb inh 18
Cn1c(NNC(=O)c2ccc(C(C)(C)C)cc2)cc(=O)n(C)c1=O	Runt-SMMHC FRET 77
COc1cc2c(ccc3cc(OC)c(OC)c(O)c32)cc1O	Hck Nef HTS 67, RanGTP-Impb inh inconclusive
COc1cccc(OC)c1C(=O)Nc1sc2c(c1C(N)=O)CCN(Cc1ccccc1)C2	RanGTP-Impb inh 133.7 (no result: Hck Nef HTS, Runt-SMMHC FRET, Runt-CBFb FRET)
CCOC(=O)C1CCN(C(=O)CN2C(=O)CSc3ccc(S(=O)(=O)N4CCOCC4)cc32)CC1	none (no result: Hck Nef HTS, Runt-SMMHC FRET, Runt-CBFb FRET)
N#Cc1c2c(c(-n3cnc4ccccc43)n3c1nc1ccccc13)CCC2	none (no result: Runt-CBFb FRET)
CCN1CCc2c(sc(NC(=O)c3ccc(S(=O)(=O)N(C)CC4CCCO4)cc3)c2C(N)=O)C1 (configuration not stated)	RanGTP-Impb inh 48 (no result: Hck Nef HTS, Runt-SMMHC FRET, Runt-CBFb FRET)
COCCNC(=O)c1c(N)n(-c2ccccc2)c2nc3ccccc3nc12	Runt-CBFb FRET 88, RanGTP-Impb inh 90
COCCCNC(=O)c1c(N)n(-c2ccccc2)c2nc3ccccc3nc12	Runt-SMMHC FRET 81, Runt-CBFb FRET 54, RanGTP-Impb inh 87
CCN(CC)c1ccc2cc(NC(=O)CCC(=O)O)c(=O)oc2c1	Runt-SMMHC FRET 62.6, RanGTP-Impb inh 136.0
COc1ccccc1NC(=O)CSc1nnc2ccc(-c3ccccn3)nn12	none (no result: Hck Nef HTS, Runt-SMMHC FRET, Runt-CBFb FRET)
CCC(CC)COC(=O)C1=C(C)NC(=O)NC1c1ccc(N(C)C)cc1 (configuration not stated)	RanGTP-Impb inh 16.0 (no result: Hck Nef HTS, Runt-SMMHC FRET, Runt-CBFb FRET)
COC(=O)/C(C#N)=C/c1c(N2CCN(c3ccccc3)CC2)nc2ccccn2c1=O	none (no result: Hck Nef HTS, Runt-SMMHC FRET, Runt-CBFb FRET)
CS(=O)(=O)N(Cc1ccccc1Cl)c1ccc(C(=O)N2CCCC2)cc1	none (no result: Hck Nef HTS, Runt-SMMHC FRET, Runt-CBFb FRET)
N=c1c(C(=O)NCc2ccco2)cc2c(=O)n3ccccc3nc2n1Cc1ccccc1	Runt-SMMHC FRET 58, RanGTP-Impb inh 117
CCc1c(C)nc(SCC(=O)N2CCN(c3ccccc3OC)CC2)[nH]c1=O	none
COc1ccc(-c2cc(C(=O)NC3CC3)c3ccccc3n2)cc1	none (no result: Hck Nef HTS, Runt-SMMHC FRET, Runt-CBFb FRET)
Cc1ccc(O)c(Nc2nc(-c3ccccc3)nc3ccccc23)c1	none (no result: Hck Nef HTS, Runt-SMMHC FRET, Runt-CBFb FRET)
CCOc1ccc(CN2CCN(Cc3cccn3-c3cccnc3)CC2CCO)cc1 (configuration not stated)	none
Cc1ccc(-c2nc(C#N)c(N3CCC(C(N)=O)CC3)o2)cc1	none (no result: Hck Nef HTS, Runt-SMMHC FRET, Runt-CBFb FRET)
CC(=O)c1ccc(C(=O)Nc2sc3c(c2C(N)=O)CCN(Cc2ccccc2)C3)cc1	RanGTP-Impb inh 55.3 (no result: Hck Nef HTS, Runt-SMMHC FRET, Runt-CBFb FRET)
O=C(COc1ccc2ccccc2c1)Nc1cccc2c1C(=O)NC2=O	Hck Nef HTS 60
Cc1ccc(C(=O)Nc2cccc(C(=O)N/N=C/c3ccc(F)cc3)c2)cc1	none (no result: Hck Nef HTS, Runt-SMMHC FRET, Runt-CBFb FRET)
O=C(CN1CCOc2ccccc21)NCc1ccco1	RanGTP-Impb inh inconclusive
O=c1[nH]c(C2CCN(S(=O)(=O)c3ccc(F)cc3)CC2)nc2c1nnn2Cc1ccc2c(c1)OCCO2	RanGTP-Impb inh 19.3 (no result: Hck Nef HTS, Runt-SMMHC FRET, Runt-CBFb FRET)
N#Cc1c(NCCCO)nc(-c2ccco2)c2c1CCCC2	Hck Nef HTS 140
Cc1cccn2c(=O)c(/C=C(\C#N)S(=O)(=O)c3ccccc3)c(Oc3ccc(Cl)cc3)nc12	RanGTP-Impb inh 27
Cc1cccc2c(N)c3c(nc12)CCCC3 (tested in a mixture with another compound)	none (no result: RanGTP-Impb inh)
O=C(Cn1cnc2ccccc2c1=O)c1ccc(OC(F)F)cc1	none (no result: Hck Nef HTS, Runt-SMMHC FRET, Runt-CBFb FRET)
Cc1cccc2sc(NC(=O)CN3C(=O)NC4(CCCC4)C3=O)nc12	none (no result: Hck Nef HTS, Runt-SMMHC FRET, Runt-CBFb FRET)
O=c1[nH]c(C2CCN(S(=O)(=O)c3ccccc3F)CC2)nc2c1nnn2Cc1ccc2c(c1)OCCO2	none (no result: Hck Nef HTS, Runt-SMMHC FRET, Runt-CBFb FRET)
COCCNc1cc(C)c(C#N)c2nc3ccccc3n12	Hck Nef HTS 70, RanGTP-Impb inh 25
CCOC(=O)c1cc2c(=O)n3cc(C)ccc3nc2n(Cc2cccnc2)c1=N	none (no result: Hck Nef HTS, RanGTP-Impb inh)
Cc1ccc(O)c(Nc2c3ccccc3nc3ccccc23)c1	RanGTP-Impb inh 24.2 (no result: Hck Nef HTS, Runt-SMMHC FRET, Runt-CBFb FRET)
CCCc1cc(NCCN(C)C)n2c(nc3ccccc32)c1C#N	none (no result: Hck Nef HTS, Runt-SMMHC FRET, Runt-CBFb FRET)
CCN(CC)c1ccc2cc(C(N)=O)c(=N)oc2c1	Runt-SMMHC FRET 92.2, RanGTP-Impb inh 150.7
Cc1ccc2nc3c(cc(C(=O)NCc4ccco4)c(=N)n3Cc3ccco3)c(=O)n2c1	RanGTP-Impb inh 89 (no result: Runt-SMMHC FRET, Runt-CBFb FRET)
COC(=O)C1=C(C)N=C2SC(C#N)=C(N)N2C1c1ccc(OC)cc1 (configuration not stated)	RanGTP-Impb inh 21.1
Cc1nn(CC(=O)O)c(C)c1Cl	none
Cc1csc(NC(=O)c2cccs2)n1	none
COc1ccc(/C(O)=C2/C(=O)C(=O)N(CCN(C)C)C2c2ccccn2)cc1OC (configuration not stated)	RanGTP-Impb inh 23
COc1cc(/C=N\Nc2nc(-c3ccc(C)cc3)c(NC(C)=O)s2)ccc1O	Hck Nef HTS 105
COc1ccc(/C=C/C(=O)Oc2cc(C)[nH]c(=O)c2[N+](=O)[O-])cc1OC	none
CCOc1cc(NS(=O)(=O)c2ccc(Cl)cc2)c(OCC)cc1NC(=O)CC(C)C	RanGTP-Impb inh inconclusive

Compound activity as filed in PubChem.
